Data as given in ChEMBL document CHEMBL3797198, “Discovery of pyrazinone based compounds that potently inhibit the drug-resistant enzyme variant R155K of the hepatitis C virus NS3 protease” (Bioorg Med Chem, 2016).

Tests used:
Hepatitis C virus = assay: Antiviral activity against HCV infected in human HuH7 cells by cell based replicon assay; assay type: functional, organism-based, Hepacivirus hominis; conditions: Huh-7
In short: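 HCV replicon cell assay; EC50 given as the mean of two experiments.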

[1] = Cytotoxicity against human HuH7 cells; assay type: cell-based, Huh-7
[2] = Inhibition of wild-type full-length HCV genotype 1a NS3 protease using Ac-DED(Edans)EEAbu-psi-[COO]ASK(Dabcyl)-NH2 as substrate by FRET assay; set-up: species or system Hepatitis C virus subtype 1a
In short: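 Full-length HCV NS3 (protease-helicase/NTPase), genotype 1a wild type, FRET protease assay. 1 nM enzyme preincubated 10 min at 30 °C in 50 mM HEPES pH 7.5 with 10 mM DTT. Inhibition taken from measured initial velocities, corrected for each compound's auto-fluorescence. That correction used the ratio of fluorescence with and without compound, measured at every tested concentration.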

Row | Compound | EC50 (Hepatitis C virus) | CC50 [1] | Ki [2]
1 | CC(C)(C)OC(=O)N[C@H]1CCCCC/C=C\[C@@H]2C[C@@]2(C(=O)NS(=O)(=O)C2CC2)NC(=O)[C@@H]2C[C@@H](OC(=O)N3Cc4cccc(F)c4C3)CN2C1=O [DANOPREVIR] | 11 nM | > 1000 nM | –
2 | CC(C)(C)NC(=O)Nc1nc(Cl)c(CCC2CCCCC2)n(CC(=O)Nc2cc(F)ccc2C(=O)NS(=O)(=O)c2ccc(C(F)(F)F)cc2)c1=O | 7300 nM | 38000 nM | 110 nM
3 | CC(C)(C)NC(=O)Nc1nc(Cl)c(Cc2ccccc2)n(CC(=O)NC2(C(=O)NS(=O)(=O)c3ccc(C(F)(F)F)cc3)CC(OCc3ccccc3)C2)c1=O (centres undefined) | – | – | 150 nM
4 | CC(C)(C)NC(=O)Nc1nc(Cl)c(CCC2CCCCC2)n(CC(=O)Nc2ccc(CC(=O)NS(=O)(=O)c3ccc(C(F)(F)F)cc3)cc2)c1=O | – | – | 140 nM
5 | COC(=O)c1ccccc1NC(=O)Cn1c(CCC2CCCCC2)c(Cl)nc(NC(=O)NC(C)(C)C)c1=O | 22000 nM | > 100000 nM | 120 nM
6 | CC(C)(C)NC(=O)Nc1nc(Cl)c(CCc2ccccc2)n(CC(=O)Nc2ccccc2S(=O)(=O)NC(=O)c2ccc(C(F)(F)F)cc2)c1=O | – | – | 170 nM
7 | CC(C)(C)NC(=O)Nc1nc(Cl)c(CCC2CCCCC2)n(CC(=O)Nc2ccc(C(=O)NS(=O)(=O)c3ccc(C(F)(F)F)cc3)cc2)c1=O | – | – | 260 nM
8 | CC[C@H](C)[C@H](NC(=O)[C@H](CC(C)C)NC(=O)C(CC(C(=O)O)C(=O)O)NC(=O)[C@H](CC(=O)O)NC(C)=O)C(=O)N[C@@H](CC1CCCCC1)C(=O)N[C@@H](CS)C(=O)O (single isomer, unassigned) | – | – | 91 nM
9 | CCCC(NC(=O)[C@@H]1[C@H]2CCC[C@H]2CN1C(=O)[C@@H](NC(=O)[C@@H](NC(=O)c1cnccn1)C1CCCCC1)C(C)(C)C)C(=O)C(=O)NC1CC1 (some centres undefined) | 650 nM | > 1000 nM | 15 nM
10 | CC(C)(C)NC(=O)Nc1nc(Cl)c(CCC2CCCCC2)n(CC(=O)NC2(C(=O)NS(=O)(=O)c3ccc(C(F)(F)F)cc3)CC(OCc3ccccc3)C2)c1=O (centres undefined) | – | – | 70 nM
11 | CC(C)(C)NC(=O)Nc1ncc(Cc2ccccc2)n(CC(=O)NC2(C(=O)NS(=O)(=O)c3ccc(C(F)(F)F)cc3)CC(O)C2)c1=O (centres undefined) | – | – | 450 nM
12 | CC(C)(C)NC(=O)Nc1nc(Cl)c(CCC2CCCCC2)n(CC(=O)Nc2cccc(C(=O)NS(=O)(=O)c3ccc(C(F)(F)F)cc3)c2)c1=O | – | – | 170 nM
13 | CC(C)(C)NC(=O)Nc1nc(Cl)c(Cc2cccc3ccccc23)n(CC(=O)Nc2ccccc2S(=O)(=O)NC(=O)c2ccc(C(F)(F)F)cc2)c1=O | – | – | 180 nM
14 | CC(C)(C)NC(=O)Nc1nc(Cl)c(Cc2ccccc2)n(CC(=O)O)c1=O | – | – | > 10000 nM
15 | CC(C)(C)NC(=O)Nc1nc(Cl)c(CCC2CCCCC2)n(CC(=O)Nc2ccccc2C(=O)O)c1=O | 49000 nM | > 100000 nM | 120 nM
16 | CC(C)(C)NC(=O)Nc1nc(Cl)c(CCC2CCCCC2)n(CC(=O)Nc2ccccc2C(=O)NS(=O)(=O)c2ccccc2C(F)(F)F)c1=O | – | – | 130 nM
17 | CC(C)(C)NC(=O)Nc1nc(Cl)c(CCC2CCCCC2)n(CC(=O)Nc2cc(C(=O)NS(=O)(=O)c3ccc(C(F)(F)F)cc3)cc(C(F)(F)F)c2)c1=O | – | – | 100 nM
18 | CC(C)(C)NC(=O)Nc1nc(Cl)c(CCC2CCCCC2)n(CC(=O)Nc2cc(Br)ccc2C(=O)NS(=O)(=O)c2ccc(C(F)(F)F)cc2)c1=O | – | – | 150 nM
19 | CC(C)(C)NC(=O)Nc1nc(Cl)c(CCC2CCCCC2)n(CC(=O)Nc2cc(-c3cncnc3)ccc2C(=O)NS(=O)(=O)c2ccc(C(F)(F)F)cc2)c1=O | – | – | 120 nM
20 | C=Cc1ccc(C(=O)NS(=O)(=O)c2ccc(C(F)(F)F)cc2)c(NC(=O)Cn2c(CCC3CCCCC3)c(Cl)nc(NC(=O)NC(C)(C)C)c2=O)c1 | – | – | 120 nM
21 | CC(C)(C)NC(=O)Nc1nc(Cl)c(CCC2CCCCC2)n(CC(=O)Nc2ccccc2C(=O)NS(=O)(=O)c2cccc(C(F)(F)F)c2)c1=O | – | – | 230 nM
22 | CN(C(=O)c1ccccc1NC(=O)Cn1c(CCC2CCCCC2)c(Cl)nc(NC(=O)NC(C)(C)C)c1=O)S(=O)(=O)c1ccc(C(F)(F)F)cc1 | – | – | 260 nM
23 | CC(C)(C)NC(=O)Nc1nc(Cl)c(Cc2cccc3ccccc23)n(CC(=O)Nc2cccc(S(=O)(=O)NC(=O)c3ccc(C(F)(F)F)cc3)c2)c1=O | – | – | 190 nM
24 | Cc1ccc(S(=O)(=O)NC(=O)c2ccccc2NC(=O)Cn2c(CCC3CCCCC3)c(Cl)nc(NC(=O)NC(C)(C)C)c2=O)cc1 | – | – | 120 nM
25 | CC(C)(C)NC(=O)Nc1nc(Cl)c(Cc2cccc3ccccc23)n(CC(=O)Nc2ccc(S(=O)(=O)NC(=O)c3ccc(C(F)(F)F)cc3)cc2)c1=O | – | – | 170 nM
